In ChEMBL document CHEMBL3588757, “Structure-based design, synthesis and biological testing of piperazine-linked bis-epipodophyllotoxin etoposide analogs” (Bioorg Med Chem, 2015):

Tests used:
Type in all cases: functional
SF-295 [1] = experiment: Cytotoxicity against human SF295 cells assessed as cell growth at 0.5 uM by SRB assay; details: read-out: Activity
OVCAR-3 [2] = experiment: Cytotoxicity against human OVCAR3 cells assessed as cell growth at 0.005 uM by SRB assay; details: read-out: Activity
SW-620 = experiment: Cytotoxicity against human SW620 cells by SRB assay
Method in brief: (§1)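 NCI-60 panel screen; 5-dose testing giving GI50 per cell line, plus a single 10 µM one-dose test. Method details not given beyond the NCI screen.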

UACC-257 [3] = experiment: Cytotoxicity against human UACC257 cells assessed as cell growth at 50 uM by SRB assay; details: read-out: Activity
OVCAR-5 = experiment: Cytotoxicity against human OVCAR5 cells assessed as cell growth at 0.5 uM by SRB assay; details: read-out: Activity
RPMI-8226 = experiment: Cytotoxicity against human RPMI8226 cells assessed as cell growth at 5 uM by SRB assay; details: read-out: Activity
MDA-MB-435 [4] = experiment: Cytotoxicity against human MDA-MB-435 cells assessed as cell growth at 0.5 uM by SRB assay; details: read-out: Activity
OVCAR-8 = experiment: Cytotoxicity against human OVCAR8 cells by SRB assay; method in brief: as §1
M14 = experiment: Cytotoxicity against human M14 cells assessed as cell growth at 5 uM by SRB assay; details: read-out: Activity
SK-MEL-28 = experiment: Cytotoxicity against human SK-MEL-28 cells assessed as cell growth at 5 uM by SRB assay; details: read-out: Activity
MCF7 [5] = experiment: Cytotoxicity against human MCF7 cells assessed as cell growth at 0.5 uM by SRB assay; details: read-out: Activity
A549 [6] = experiment: Cytotoxicity against human A549/ATCC cells assessed as cell growth at 5 uM by SRB assay; details: read-out: Activity
ACHN [7] = experiment: Cytotoxicity against human ACHN cells assessed as cell growth at 0.005 uM by SRB assay; details: read-out: Activity
CCRF-CEM = experiment: Cytotoxicity against human CCRF-CEM cells assessed as cell growth at 0.5 uM by SRB assay; details: read-out: Activity
OVCAR-3 [8] = experiment: Cytotoxicity against human OVCAR3 cells assessed as cell growth at 0.5 uM by SRB assay; details: read-out: Activity
IGROV-1 = experiment: Cytotoxicity against human IGROV1 cells assessed as cell growth at 50 uM by SRB assay; details: read-out: Activity
U-251 [9] = experiment: Cytotoxicity against human U251 cells by SRB assay; method in brief: as §1
SNB-75 = experiment: Cytotoxicity against human SNB75 cells assessed as cell growth at 0.5 uM by SRB assay; details: read-out: Activity
NCI-H322M = experiment: Cytotoxicity against human NCI-H322M cells assessed as cell growth at 5 uM by SRB assay; details: read-out: Activity
MDA-MB-468 = experiment: Cytotoxicity against human MDA-MB-468 cells assessed as cell growth at 5 uM by SRB assay; details: read-out: Activity
HCC 2998 = experiment: Cytotoxicity against human HCC2998 cells assessed as cell growth at 0.05 uM by SRB assay; details: read-out: Activity
Method in brief: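 Measured in the NCI-60 human tumour cell line panel using five-dose testing. Growth was recorded at each dose for each cell line, and a GI50 was derived for each line.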

A549 [10] = experiment: Cytotoxicity against human A549/ATCC cells by SRB assay
BT-549 = experiment: Cytotoxicity against human BT549 cells assessed as cell growth at 50 uM by SRB assay; details: read-out: Activity
MDA-MB-231 = experiment: Cytotoxicity against human MDA-MB-231/ATCC cells assessed as cell growth at 5 uM by SRB assay; details: read-out: Activity
MOLT-4 = experiment: Cytotoxicity against human MOLT4 cells assessed as cell growth at 5 uM by SRB assay; details: read-out: Activity
SK-MEL-2 = experiment: Cytotoxicity against human SK-MEL-2 cells by SRB assay; method in brief: as §1
TK-10 [11] = experiment: Cytotoxicity against human TK10 cells assessed as cell growth at 0.05 uM by SRB assay; details: read-out: Activity
KM12 = experiment: Cytotoxicity against human KM12 cells assessed as cell growth at 0.5 uM by SRB assay; details: read-out: Activity
UACC-257 [12] = experiment: Cytotoxicity against human UACC257 cells assessed as cell growth at 0.05 uM by SRB assay; details: read-out: Activity
UACC-62 = experiment: Cytotoxicity against human UACC62 cells assessed as cell growth at 0.05 uM by SRB assay; details: read-out: Activity
TK-10 [13] = experiment: Cytotoxicity against human TK10 cells assessed as cell growth at 0.005 uM by SRB assay; details: read-out: Activity
PC-3 = experiment: Cytotoxicity against human PC3 cells assessed as cell growth at 5 uM by SRB assay; details: read-out: Activity
ACHN [14] = experiment: Cytotoxicity against human ACHN cells assessed as cell growth at 5 uM by SRB assay; details: read-out: Activity
MDA-MB-435 [15] = experiment: Cytotoxicity against human MDA-MB-435 cells assessed as cell growth at 0.05 uM by SRB assay; details: read-out: Activity
NCI-H226 = experiment: Cytotoxicity against human NCI-H226 cells assessed as cell growth at 50 uM by SRB assay; details: read-out: Activity
UACC-257 [16] = experiment: Cytotoxicity against human UACC257 cells assessed as cell growth at 0.5 uM by SRB assay; details: read-out: Activity
786-0 = experiment: Cytotoxicity against human 786-0 cells by SRB assay
U-251 [17] = experiment: Cytotoxicity against human U251 cells assessed as cell growth at 0.5 uM by SRB assay; details: read-out: Activity
SF-295 [18] = experiment: Cytotoxicity against human SF295 cells assessed as cell growth at 50 uM by SRB assay; details: read-out: Activity
MCF7 [19] = experiment: Cytotoxicity against human MCF7 cells assessed as cell growth at 0.05 uM by SRB assay; details: read-out: Activity
T47D = experiment: Cytotoxicity against human T47D cells assessed as cell growth at 50 uM by SRB assay; details: read-out: Activity
A498 = experiment: Cytotoxicity against human A498 cells assessed as cell growth at 50 uM by SRB assay; details: read-out: Activity
[20] = Cytotoxicity against human NCI-ADR-RES cells assessed as cell growth at 5 uM by SRB assay; details: read-out: Activity
U-251 [21] = experiment: Cytotoxicity against human U251 cells assessed as cell growth at 5 uM by SRB assay; details: read-out: Activity
[22] = read-out: LC50 (the source's name)
[23] = read-out: pLC50 (the source's name) (converted)

COc1cc([C@@H]2c3cc4c(cc3[C@@H](NC(=O)CN3CCN(CCCCCCN5CCN(CC(=O)N[C@@H]6c7cc8c(cc7[C@@H](c7cc(OC)c(O)c(OC)c7)[C@H]7C(=O)OC[C@@H]76)OCO8)CC5)CC3)[C@H]3COC(=O)[C@H]23)OCO4)cc(OC)c1O
growth at 0.5 µM (SF-295 [1]): 94%
growth at 0.005 µM (OVCAR-3 [2]): 110%
GI50 (SW-620; read-out: GI50): 1.6 µM
CC50 (SW-620; [22]): > 50 µM
TGI (SW-620; read-out: TGI): > 50 µM
GI50 (SW-620; read-out: pGI50 (converted)): 1.58 µM
CC50 (SW-620; [23]): > 50.1 µM
TGI (SW-620; read-out: pTGI (converted)): > 50.1 µM
growth at 50 µM (UACC-257 [3]): 41%
growth at 0.5 µM (OVCAR-5): 86%
growth at 5 µM (RPMI-8226): -1%
growth at 0.5 µM (MDA-MB-435 [4]): 84%
GI50 (OVCAR-8; read-out: GI50): 35.7 µM
CC50 (OVCAR-8; [22]): > 50 µM
TGI (OVCAR-8; read-out: TGI): > 50 µM
GI50 (OVCAR-8; read-out: pGI50 (converted)): 35.5 µM
CC50 (OVCAR-8; [23]): > 50.1 µM
TGI (OVCAR-8; read-out: pTGI (converted)): > 50.1 µM
growth at 5 µM (M14): 35%
growth at 5 µM (SK-MEL-28): 56%
growth at 0.5 µM (MCF7 [5]): 31%
growth at 5 µM (A549 [6]): 35%
growth at 0.005 µM (ACHN [7]): 94%
growth at 0.5 µM (CCRF-CEM): 31%
growth at 0.5 µM (OVCAR-3 [8]): 103%
growth at 50 µM (IGROV-1): 47%
GI50 (U-251 [9]; read-out: GI50): 1.56 µM
CC50 (U-251 [9]; [22]): > 50 µM
TGI (U-251 [9]; read-out: TGI): 25.1 µM
GI50 (U-251 [9]; read-out: pGI50 (converted)): 1.55 µM
CC50 (U-251 [9]; [23]): > 50.1 µM
TGI (U-251 [9]; read-out: pTGI (converted)): 25.1 µM
growth at 0.5 µM (SNB-75): 61%
growth at 5 µM (NCI-H322M): 99%
growth at 5 µM (MDA-MB-468): 22%
growth at 0.05 µM (HCC 2998): 104%
GI50 (A549 [10]; read-out: GI50): 0.919 µM
CC50 (A549 [10]; [22]): > 50 µM
TGI (A549 [10]; read-out: TGI): 15.2 µM
GI50 (A549 [10]; read-out: pGI50 (converted)): 0.912 µM
CC50 (A549 [10]; [23]): > 50.1 µM
TGI (A549 [10]; read-out: pTGI (converted)): 15.1 µM
growth at 50 µM (BT-549): -40%
growth at 5 µM (MDA-MB-231): 79%
growth at 5 µM (MOLT-4): 6%
GI50 (SK-MEL-2; read-out: GI50): 11.3 µM
CC50 (SK-MEL-2; [22]): > 50 µM
TGI (SK-MEL-2; read-out: TGI): 35.5 µM
GI50 (SK-MEL-2; read-out: pGI50 (converted)): 11.2 µM
CC50 (SK-MEL-2; [23]): > 50.1 µM
TGI (SK-MEL-2; read-out: pTGI (converted)): 35.5 µM
growth at 0.05 µM (TK-10 [11]): 98%
growth at 0.5 µM (KM12): 81%
growth at 0.05 µM (UACC-257 [12]): 113%
growth at 0.05 µM (UACC-62): 90%
growth at 0.005 µM (TK-10 [13]): 101%
growth at 5 µM (PC-3): 54%
growth at 5 µM (ACHN [14]): 73%
growth at 0.05 µM (MDA-MB-435 [15]): 96%
growth at 50 µM (NCI-H226): -2%
growth at 0.5 µM (UACC-257 [16]): 108%
GI50 (786-0; read-out: GI50): 2.86 µM
CC50 (786-0; [22]): > 50 µM
TGI (786-0; read-out: TGI): 31.7 µM
GI50 (786-0; read-out: pGI50 (converted)): 2.88 µM
CC50 (786-0; [23]): > 50.1 µM
TGI (786-0; read-out: pTGI (converted)): 31.6 µM
growth at 0.5 µM (U-251 [17]): 76%
growth at 50 µM (SF-295 [18]): 1%
growth at 0.05 µM (MCF7 [19]): 77%
growth at 50 µM (T47D): 2%
growth at 50 µM (A498): -10%
growth at 5 µM [20]: 107%
growth at 5 µM (U-251 [21]): 23%
